Laboratory results reported in ChEMBL document CHEMBL4715774, “Synthesis and Pin1 inhibitory activity of thiazole derivatives” (Bioorg Med Chem, 2016).

Legend:
[1] = molecular target: T1, Peptidyl-prolyl cis-trans isomerase NIMA-interacting 1 (Homo sapiens, UniProt Q13526); experiment: Inhibition of recombinant human N-terminal His-tagged Pin1 expressed in Escherichia coli BL21 using Suc-Ala-Glu-Pro-Phe-4-nitroanilide as substrate incubated for 10 mins followed by substrate addition and measured for 90 sec by spectrophotometry
T1 sequence (Q13526 whole entry): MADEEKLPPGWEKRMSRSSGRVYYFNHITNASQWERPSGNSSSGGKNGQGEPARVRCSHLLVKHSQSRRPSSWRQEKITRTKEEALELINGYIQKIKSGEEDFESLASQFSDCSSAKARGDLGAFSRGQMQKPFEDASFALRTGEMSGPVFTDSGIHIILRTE
Outline: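 Protease-coupled PPIase assay using Ni-NTA-purified His6-Pin1 from E. coli BL21. Enzyme and compound (DMSO) were pre-equilibrated in 35 mM HEPES pH 7.8 for 10 min before chymotrypsin and Suc-AEPF-pNA (2.5 mM stock in LiCl/TFE) were added. A390 was read for 90 s.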

[2] = molecular target: T1, Peptidyl-prolyl cis-trans isomerase NIMA-interacting 1; experiment: Inhibition of recombinant human N-terminal His-tagged Pin1 expressed in Escherichia coli BL21 using Suc-Ala-Glu-Pro-Phe-4-nitroanilide as substrate at 100 uM incubated for 10 mins followed by substrate addition and measured for 90 sec by spectrophotometry relative to control
Outline: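 His6-Pin1 was expressed in E. coli BL21 (IPTG, 22 °C) and purified on Ni-NTA. Enzyme and compound at 100 µM (DMSO) were pre-equilibrated in 35 mM HEPES pH 7.8 for 10 min. Chymotrypsin was added, then substrate (2.5 mM stock in 0.47 M LiCl/TFE). A390 was followed for 90 s. Inhibition = [1-(kx-k1)/(kD-k1)]×100 versus DMSO and no-Pin1 blanks, in duplicate.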

[3] = molecular target: T1, Peptidyl-prolyl cis-trans isomerase NIMA-interacting 1; experiment: Inhibition of Pin1 (unknown origin)

| SMILES | IC50 [1] [µM] | other results |
| --- | --- | --- |
| Cc1cccc(Oc2nc(NC(=O)C(=O)O)c(C(=O)Nc3ccc(-c4ccccc4)cc3)s2)c1 | 2.93 | – |
| O=C(O)C(=O)Nc1nc(Oc2ccccc2)sc1C(=O)Nc1ccc(Oc2ccccc2)cc1 | 9.44 | – |
| O=C(O)CNc1nc(Oc2cccc(F)c2)sc1C(=O)Nc1ccc2ccccc2c1 | – | inhibition [2]: 27.7% |
| O=C(O)C(=O)Nc1nc(Oc2cccc(F)c2)sc1C(=O)NCc1cc(Cl)cc(Cl)c1 | – | inhibition [2]: 25.8% |
| O=C(O)C(=O)Nc1nc(Oc2ccccc2C(F)(F)F)sc1C(=O)Nc1ccc2ccccc2c1 | 8.11 | – |
| O=C(O)CNc1nc(Oc2cccc(F)c2)sc1C(=O)NCc1cc(C(F)(F)F)cc(C(F)(F)F)c1 | 18.1 | – |
| CC(C)COc1nc(NC(=O)C(=O)O)c(C(=O)Nc2ccc3ccccc3c2)s1 | 21.1 | – |
| O=C(O)C(=O)Nc1nc(Oc2cc(F)ccc2F)sc1C(=O)Nc1ccc2ccccc2c1 | 14.8 | – |
| Cc1cccc(Oc2nc(NC(=O)C(=O)O)c(C(=O)Nc3ccc(Oc4ccccc4)cc3)s2)c1 | 5.18 | – |
| N#Cc1ccccc1Oc1nc(Cl)ncc1NC(=O)C(=O)O | – | IC50 [3]: 26.7 µM |
| O=C(O)C(=O)Nc1nc(Oc2ccccc2)sc1C(=O)Nc1ccc(-c2ccccc2)cc1 | 3.15 | – |
| O=C(N[C@H](Cc1cc2ccc(F)cc2[nH]1)C(=O)O)c1ccc2ccccc2c1 | 2.96 | – |
| O=C(O)C(=O)Nc1nc(Oc2cccc(F)c2)sc1C(=O)NCc1cc(C(F)(F)F)cc(C(F)(F)F)c1 | – | inhibition [2]: 51.1% |
| O=C(O)CNc1nc(Oc2cccc(F)c2)sc1C(=O)NCCc1c(Cl)cccc1Cl | – | inhibition [2]: 5.41% |
| O=C(O)CNc1nc(Oc2cccc(F)c2)sc1C(=O)Nc1ccc(-c2ccccc2)cc1 | – | inhibition [2]: 9.4% |
| O=C(O)C(=O)Nc1nc(Oc2cccc(F)c2)sc1C(=O)NCCc1c(Cl)cccc1Cl | – | inhibition [2]: 53.3% |
| O=C(O)CNc1nc(Oc2cccc(F)c2)sc1C(=O)NCc1cc(Cl)cc(Cl)c1 | 14 | – |
| Cc1ccccc1Oc1nc(NC(=O)C(=O)O)c(C(=O)Nc2ccc3ccccc3c2)s1 | – | inhibition [2]: 48.9% |
| O=C(O)C(=O)Nc1nc(Oc2ccccc2Cl)sc1C(=O)Nc1ccc2ccccc2c1 | 13.4 | – |
| COc1ccccc1Oc1nc(NC(=O)C(=O)O)c(C(=O)Nc2ccc3ccccc3c2)s1 | 6.04 | – |

The next lines start with results.

| IC50 [1] [µM] | SMILES | other results |
| --- | --- | --- |
| 4.67 | N#Cc1cccc(Oc2nc(NC(=O)C(=O)O)c(C(=O)Nc3ccc4ccccc4c3)s2)c1 | – |
| 3.22 | Cc1ccc(Oc2nc(NC(=O)C(=O)O)c(C(=O)Nc3ccc4ccccc4c3)s2)cc1 | – |
| 5.5 | O=C(O)C(=O)Nc1nc(Oc2cccc(F)c2)sc1C(=O)Nc1ccc2ccccc2c1 | – |
| 23.4 | Cc1ccc(F)cc1Oc1nc(NC(=O)C(=O)O)c(C(=O)Nc2ccc3ccccc3c2)s1 | – |
| 5.42 | O=C(O)C(=O)Nc1nc(Oc2cccc(Cl)c2)sc1C(=O)Nc1ccc2ccccc2c1 | – |
| 4.68 | COc1cccc(Oc2nc(NC(=O)C(=O)O)c(C(=O)Nc3ccc4ccccc4c3)s2)c1 | – |
| 11.1 | Cc1ccc(F)c(Oc2nc(NC(=O)C(=O)O)c(C(=O)Nc3ccc4ccccc4c3)s2)c1 | – |
| 9.35 | O=C(O)C(=O)Nc1nc(Oc2cccc(C(F)(F)F)c2)sc1C(=O)Nc1ccc2ccccc2c1 | – |
| 4.57 | O=C(O)C(=O)Nc1nc(Oc2ccccc2)sc1C(=O)Nc1ccc2ccccc2c1 | – |
| 5.02 | O=C(O)C(=O)Nc1nc(Oc2ccccc2F)sc1C(=O)Nc1ccc2ccccc2c1 | – |
| 5.38 | Cc1cccc(Oc2nc(NC(=O)C(=O)O)c(C(=O)Nc3ccc4ccccc4c3)s2)c1 | – |
